This note sets out measurements from ChEMBL document CHEMBL1152933, “Synthesis and evaluation of novel 7-azaindazolyl-indolyl-maleimide derivatives as antitumor agents and protein kinase C inhibitors” (Bioorg Med Chem, 2009).

A value given as a limit tells only on which side of the number the result lay.

In one experiment the test system is SMMC-7721. Description: Antiproliferative activity against human SMMC7721 cells after 48 hrs by MTT assay. It counts as functional, cell-based. Conditions: SMMC-7721, 48 h. In a few lines:
(§1)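 MTT assay after 48 h incubation with compound. MTT (5.0 mg/mL stock in RPMI-1640) was added and incubated a further 4 h at 37 °C. Formazan was dissolved in DMSO and absorbance read at 570 nm. IC50 is the concentration giving 50% decrease in cell growth, computed from dose-effect analysis. Triplicate wells, three independent experiments, values are means.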
(In general: Formazan colour is commonly taken as a measure of viable cells.)

Experiment [1] in a line: Inhibition of PKC by […] assay. In a few lines:
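Recombinant PKC was incubated with reaction mixture containing a fluorescent PepTag PKC-specific peptide substrate at 30 °C for 30 min, then stopped by boiling. Phosphorylated (−1) and nonphosphorylated (+1) peptide were separated on 0.8% agarose in 50 mM Tris-HCl pH 8.0 at 100 V for 15 min and visualized under UV. IC50 values are means of three experiments.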

A further experiment relates to A549. Description: Antiproliferative activity against human A549 cells after 48 hrs by MTT assay. In kind it is functional, cell-based. Conditions: A549, 48 h. The method, boiled down:
as §1

Another experiment concerns K562. Description: Antiproliferative activity against human K562 cells after 48 hrs by MTT assay. In kind it is functional, cell-based. The conditions noted are these: K562, 48 h. In a few lines: as §1
Another experiment concerns KB. Description: Antiproliferative activity against human KB cells after 48 hrs by MTT assay. In kind it is functional, cell-based. The method, boiled down: as §1
The nature of experiment [2]: Antiproliferative activity against human ECA109 cells after 48 hrs by MTT assay. In kind it is functional, cell-based. The conditions noted are these: ECa-109, 48 h. In a few lines: as §1

In the case of `Cn1cc(C2=C(c3nn(CCCN4CCCCC4)c4ncccc34)C(=O)N(c3ccc(Cl)cc3)C2=O)c2ccccc21`, the concentration for half-maximal inhibition (IC50) with SMMC-7721 is more than 100 µM; in experiment [1], more than 10 µM; with A549, 28.7 µM; in the experiment with K562 it was 1.8 µM; in the experiment with KB, more than 100 µM; in experiment [2], more than 100 µM.

With `Cn1cc(C2=C(c3nn(CCn4ccnc4)c4ncccc34)C(=O)N(c3ccccc3)C2=O)c2ccccc21`, the concentration for half-maximal inhibition (IC50) was more than 100 µM in the experiment with SMMC-7721; more than 10 µM in experiment [1]; 43.1 µM with A549; 26.4 µM with K562; more than 100 µM in the experiment on KB; 8.77 µM in experiment [2].

For the compound `COc1ccc(N2C(=O)C(c3cn(C)c4ccccc34)=C(c3nn(CCCN4CCCCC4)c4ncccc34)C2=O)cc1`, the concentration for half-maximal inhibition (IC50) in the experiment on SMMC-7721 was 1.74 µM; in experiment [1] it was more than 10 µM; in the experiment on A549 it was 30.3 µM; in the experiment with K562, more than 100 µM; with KB it was 44 µM; in experiment [2], 3.34 µM.

Consider `Cn1cc(C2=C(c3nn(CCCN4CCCCC4)c4ncccc34)C(=O)N(c3cccc4ccccc34)C2=O)c2ccccc21`, for which the 50% inhibitory concentration (IC50) was 0.22 µM with SMMC-7721; more than 10 µM in experiment [1]; 2.82 µM in the experiment with A549; 3.18 µM in the experiment with K562; 13.4 µM in the experiment with KB; 1.83 µM in experiment [2].

In the case of `Cn1cc(C2=C(c3nn(CCCn4cncn4)c4ncccc34)C(=O)N(c3ccccc3)C2=O)c2ccccc21`, the concentration for half-maximal inhibition (IC50) with SMMC-7721 was more than 100 µM; in experiment [1], more than 10 µM; in the experiment on A549, more than 100 µM; with K562, more than 100 µM; in the experiment with KB, more than 100 µM; in experiment [2], more than 100 µM.

Take `O=C1NC(=O)C(c2c[nH]c3ccccc23)=C1c1c[nH]c2ccccc12` [RO-316233]: the IC50 was more than 100 µM with SMMC-7721; 0.35 µM in experiment [1]; 56.6 µM with A549; 17.5 µM in the experiment on K562; 53.8 µM in the experiment with KB; 83.5 µM in experiment [2].

Take `Cn1cc(C2=C(c3nn(CCCN4CCOCC4)c4ncccc34)C(=O)NC2=O)c2ccccc21`: the 50% inhibitory concentration (IC50) in the experiment on SMMC-7721 is more than 100 µM; in experiment [1] it was 5.95 µM; in the experiment on A549 it was more than 100 µM; in the experiment on K562, more than 100 µM; with KB, more than 100 µM; in experiment [2], more than 100 µM.

Consider `Cn1cc(C2=C(c3nn(CCCN4CCCCC4)c4ncccc34)C(=O)NC2=O)c2ccccc21`, for which the IC50 in the experiment on SMMC-7721 is 7.67 µM; in experiment [1] it was 0.65 µM; in the experiment on A549, more than 100 µM; in the experiment with K562 it was 5.96 µM; in the experiment with KB it was 98 µM; in experiment [2] it was 42.3 µM.

In the case of `Cn1cc(C2=C(c3nn(CCn4ccnc4)c4ncccc34)C(=O)NC2=O)c2ccccc21`, the IC50 is more than 100 µM in the experiment on SMMC-7721; 9.1 µM in experiment [1]; more than 100 µM in the experiment with A549; more than 100 µM in the experiment on K562; more than 100 µM in the experiment with KB; more than 100 µM in experiment [2].

Consider `Cn1cc(C2=C(c3nn(CCCCn4ccnc4)c4ncccc34)C(=O)N(c3ccccc3)C2=O)c2ccccc21`, for which the IC50 with SMMC-7721 is 1.76 µM; in experiment [1] it was more than 10 µM; in the experiment with A549, 21.7 µM; in the experiment with K562 it was 5.03 µM; with KB, 47.3 µM; in experiment [2], 7.54 µM.

Regarding `Cn1cc(C2=C(c3nn(CCCn4ccnc4)c4ncccc34)C(=O)NC2=O)c2ccccc21`, the IC50 was more than 100 µM in the experiment on SMMC-7721; 0.9 µM in experiment [1]; more than 100 µM in the experiment on A549; 13.8 µM in the experiment with K562; more than 100 µM in the experiment on KB; more than 100 µM in experiment [2].

`Cn1cc(C2=C(c3nn(CCCN4CCCCC4)c4ncccc34)C(=O)N(c3ccccn3)C2=O)c2ccccc21`: the IC50 is more than 100 µM with SMMC-7721; more than 10 µM in experiment [1]; more than 100 µM with A549; more than 100 µM with K562; more than 100 µM in the experiment on KB; 7.3 µM in experiment [2].

Turning to `Cn1cc(C2=C(c3n[nH]c4ncccc34)C(=O)NC2=O)c2ccccc21`, the IC50 with SMMC-7721 was more than 100 µM; in experiment [1], more than 10 µM; in the experiment with A549 it was more than 100 µM; with K562 it was more than 100 µM; with KB, 62 µM; in experiment [2], 46.1 µM.

In the case of `Cn1cc(C2=C(c3n[nH]c4ncccc34)C(=O)N(c3cccc4ccccc34)C2=O)c2ccccc21`, the IC50 was more than 100 µM in the experiment with SMMC-7721; more than 10 µM in experiment [1]; more than 100 µM with A549; more than 100 µM in the experiment with K562; more than 100 µM in the experiment on KB; more than 100 µM in experiment [2].

`Cn1cc(C2=C(c3nn(CCCn4ccnc4)c4ncccc34)C(=O)N(c3ccccc3)C2=O)c2ccccc21`: the IC50 in the experiment with SMMC-7721 was 34.8 µM; in experiment [1], more than 10 µM; in the experiment on A549, 1.56 µM; in the experiment on K562 it was 5.51 µM; in the experiment on KB, 6.8 µM; in experiment [2] it was 1.44 µM.

As to `Cn1cc(C2=C(c3nn(CCCCn4ccnc4)c4ncccc34)C(=O)NC2=O)c2ccccc21`, the IC50 was 29.2 µM in the experiment on SMMC-7721; 0.86 µM in experiment [1]; 2.38 µM in the experiment on A549; 31.8 µM with K562; more than 100 µM in the experiment on KB; 23.5 µM in experiment [2].

For `CN(C)CCCn1nc(C2=C(c3cn(C)c4ccccc34)C(=O)NC2=O)c2cccnc21`, the IC50 in the experiment with SMMC-7721 was more than 100 µM; in experiment [1] it was 0.72 µM; with A549, more than 100 µM; in the experiment with K562, 50.4 µM; with KB it was more than 100 µM; in experiment [2] it was more than 100 µM.

`CN1CCN(CCCn2nc(C3=C(c4cn(C)c5ccccc45)C(=O)NC3=O)c3cccnc32)CC1`: the half-inhibitory concentration (IC50) in the experiment with SMMC-7721 was more than 100 µM; in experiment [1], 1.86 µM; in the experiment with A549, more than 100 µM; with K562 it was 46.7 µM; with KB it was more than 100 µM; in experiment [2], more than 100 µM.

Consider `Cn1cc(C2=C(c3nn(CCCn4cccc4)c4ncccc34)C(=O)NC2=O)c2ccccc21`, for which the IC50 was more than 100 µM in the experiment with SMMC-7721; 1.1 µM in experiment [1]; more than 100 µM in the experiment with A549; 21.6 µM in the experiment on K562; more than 100 µM in the experiment with KB; more than 100 µM in experiment [2].

For the compound `Cn1cc(C2=C(c3nn(CCCn4cncn4)c4ncccc34)C(=O)NC2=O)c2ccccc21`, the half-inhibitory concentration (IC50) was more than 100 µM with SMMC-7721; 2.2 µM in experiment [1]; more than 100 µM with A549; more than 100 µM in the experiment with K562; more than 100 µM in the experiment on KB; more than 100 µM in experiment [2].

Take `Cn1cc(C2=C(c3n[nH]c4ncccc34)C(=O)N(c3ccccc3)C2=O)c2ccccc21`: the concentration for half-maximal inhibition (IC50) is more than 100 µM in the experiment on SMMC-7721; more than 10 µM in experiment [1]; more than 100 µM in the experiment on A549; 3.26 µM in the experiment on K562; more than 100 µM with KB; more than 100 µM in experiment [2].

In the case of `Cn1cc(C2=C(c3nn(CCCO)c4ncccc34)C(=O)NC2=O)c2ccccc21`, the concentration for half-maximal inhibition (IC50) with SMMC-7721 is more than 100 µM; in experiment [1] it was 3.15 µM; in the experiment on A549, more than 100 µM; with K562, 85.8 µM; in the experiment with KB, more than 100 µM; in experiment [2], more than 100 µM.

As for `Cn1cc(C2=C(c3nn(CCCn4cccc4)c4ncccc34)C(=O)N(c3ccccc3)C2=O)c2ccccc21`, the IC50 is more than 100 µM in the experiment with SMMC-7721; more than 10 µM in experiment [1]; more than 100 µM in the experiment on A549; 36.6 µM in the experiment on K562; more than 100 µM with KB; more than 100 µM in experiment [2].

Consider `CN(C)CCCn1nc(C2=C(c3cn(C)c4ccccc34)C(=O)N(c3ccccc3)C2=O)c2cccnc21`, for which the IC50 in the experiment on SMMC-7721 was 31.2 µM; in experiment [1], more than 10 µM; in the experiment with A549, 13 µM; in the experiment with K562 it was 1.7 µM; in the experiment with KB it was 14.1 µM; in experiment [2], 5.84 µM.

By IC50 is commonly meant the concentration that gives 50% inhibition. Low values mean greater potency, high ones weaker potency.
